Measurements from different studies.
Protocols differ between the studies behind these lines. ≈ marks a conversion by molar mass, not a printed value.

Structure (SMILES) | tested on | test | conditions | endpoint | result
COc1ccc(NC(=O)c2ccc(COC(Cn3ccnc3)c3ccc(Cl)cc3Cl)cc2)cc1 (centres unmarked) | Nakaseomyces glabratus | microbial growth, broth dilution |  | MIC80 | 0.125 µg/mL (≈ 0.252 µM)
Cc1n[nH]c2ccc3nc(-c4ccc(C(=O)NCCN(C)C)cc4F)c4c(c3c12)CCCCC4 | HCC827 | cell growth or viability | 72 h | GI50 | 4.87 µM
CCCCn1cnc2ccc(-c3ccc(NC(=O)Nc4ccc(C(F)(F)F)cc4)nc3)cc2c1=O | HCC827 | cell growth or viability, CCK-8 | 72 h | IC50 | > 10 µM
Cc1nc(Nc2ncc(C(=O)Nc3c(C)cccc3Cl)s2)cc(N2CC[C@H](O)C2)n1 | Daudi | cell growth or viability, ATP luminescence | 10 µM, 72 h | inhibition | 75%
Cc1n[nH]c2ccc3nc(-c4ccc(C(=O)NCCN(C)C)cc4)c4c(c3c12)CCCCC4 | HCC827 | cell growth or viability | 72 h | GI50 | 7.12 µM
CCCn1cnc2ccc(-c3ccc(NC(=O)c4ccccc4)nc3)cc2c1=O | HCC827 | cell growth or viability, CCK-8 | 72 h | IC50 | 0.1 µM
COc1cc(C2=CCCc3c2ccc(OC)c3OC(C)c2cnc([N+](=O)[O-])n2C)cc(OC)c1OC (centres unmarked) |  | tubulin polymerisation, inhibitor | 20 min | IC50 | > 20 µM
O=C(Nc1cccc(Cl)c1)c1ccc(COC(Cn2ccnc2)c2ccc(Cl)cc2Cl)cc1 (centres unmarked) | Nakaseomyces glabratus | microbial growth, broth dilution |  | MIC80 | 0.25 µg/mL (≈ 0.499 µM)
COc1cc(C2=CCCc3c2ccc(OC)c3OC(C)c2ccc([N+](=O)[O-])s2)cc(OC)c1OC (centres unmarked) |  | tubulin polymerisation, inhibitor | 20 min | IC50 | > 20 µM
CCc1nc(C(N)=O)c(Nc2ccc(N3CCC(N4CCN(C)CC4)CC3)c(OC)c2)nc1NC1CCOCC1 | HCC827 | cell growth or viability | 72 h | GI50 | 0.283 µM
O=C(Nc1cccc2ccccc12)c1ccc(COC(Cn2ccnc2)c2ccc(Cl)cc2Cl)cc1 (centres unmarked) | Nakaseomyces glabratus | microbial growth, broth dilution |  | MIC80 | 8 µg/mL (≈ 15.5 µM)
Cc1cccc(NC(=O)Nc2ccc(-c3ccc4ncn(Cc5ccccc5)c(=O)c4c3)cn2)c1 | HCC827 | cell growth or viability, CCK-8 | 72 h | IC50 | 7.31 µM
CC(C)(C)c1cc(NC(=O)Nc2ccc(-c3cn4c(n3)sc3cc(OCCN5CCOCC5)ccc34)cc2)no1 | HCC827 | cell growth or viability | 72 h | GI50 | > 10 µM
CCCn1cnc2ccc(-c3ccc(NC(=O)CC4CCC4)nc3)cc2c1=O | HCC827 | cell growth or viability, CCK-8 | 72 h | IC50 | 1.21 µM
O=C(Nc1ccc(C(F)(F)F)cc1)c1ccc(COC(Cn2ccnc2)c2ccc(Cl)cc2Cl)cc1 (centres unmarked) | Nakaseomyces glabratus | microbial growth, broth dilution |  | MIC80 | 0.125 µg/mL (≈ 0.234 µM)
CCCCn1cnc2ccc(-c3ccc(NC(=O)NCc4ccccc4)nc3)cc2c1=O | HCC827 | cell growth or viability, CCK-8 | 72 h | IC50 | 0.32 µM
COc1cc(C2=CCCc3c2ccc(OC)c3OCc2cnc([N+](=O)[O-])n2C)cc(OC)c1OC |  | tubulin polymerisation, inhibitor | 20 min | IC50 | > 20 µM
